The list is not random: actives were taken first. Their share in the collection is about 1.4%.
SUMO Mot1 rescue: blocks SUMOylation pathway, rescuing yeast Mot1-301 growth | 320,000 compounds, 1% hits | growth rescue, % at 18.8 µM | S. cerevisiae Mot1-301 growth rescue, ATP luminescence, 38.5C; percent above DMSO median, 100 means doubled;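 active means every valid replicate shows activation above 250% relative to neutral control wells; inactive means the rest, any valid replicate at or below 250%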
T cell modulator: T cell immune modulators affecting CD8 T cell-vesicle binding; 2C CD8+ T cell-vesicle binding, flow cytometry; hits give low values; response (vesicle binding), % at 7 µM; 330,000 compounds, 0.068% hits;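 active means response, share of CD8 T cells binding vesicles, and their 90th percentile fluorescence all below set limits, cut at about 80% in these data, passing the limit was not always enough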;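 further: values below 100% mean blocked vesicle binding to the CD8+ T cells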
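Material: murine 2C transgenic CD8+ T lymphocytes / Also added: QL9-peptide-loaded Drosophila micro-vesicles bearing Ld, ICAM-1 and B7-1 / Schedule: binding step 1.5 h, 37 °C, antibody labelling 20 min, ice / Signal: flow cytometry, PE anti-B7-1 (FL2) versus Alexa647 anti-CD8 (FL8), PFA-fixed / Evaluation: percent CD8+ FL2 mean versus row control / Benchmarks: naked versus QL9-loaded vesicles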
HIF act: HIF pathway transcriptional activation; U2OS HRE-luciferase reporter, luminescence; normalized: DMSO 0%, desferrioxamine 100%; activation, % at 7.5 µM (by protocol); 300,000 compounds, 0.32% hits; AID 1910;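 active means mean activation of at least 10% of the iron chelator positive control signal, with at least half of replicates also reaching 10%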
JMJD2C inh: inhibitors of human GASC-1 (JMJD2C) demethylase; Q9H3R0; GST-JMJD2C(1-420) H3K9me3 demethylation, DELFIA europium; inhibition, % at 2.35 µM; 330,000 compounds, 0.069% hits; AID 2099;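 active means more than half of a compound's replicate wells show inhibition beyond 50%, single wells judged on their own value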;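 further: signal counts dimethyl H3K9 product captured on neutravidin plate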
Target sequence (Q9H3R0 1-420 limits assumed): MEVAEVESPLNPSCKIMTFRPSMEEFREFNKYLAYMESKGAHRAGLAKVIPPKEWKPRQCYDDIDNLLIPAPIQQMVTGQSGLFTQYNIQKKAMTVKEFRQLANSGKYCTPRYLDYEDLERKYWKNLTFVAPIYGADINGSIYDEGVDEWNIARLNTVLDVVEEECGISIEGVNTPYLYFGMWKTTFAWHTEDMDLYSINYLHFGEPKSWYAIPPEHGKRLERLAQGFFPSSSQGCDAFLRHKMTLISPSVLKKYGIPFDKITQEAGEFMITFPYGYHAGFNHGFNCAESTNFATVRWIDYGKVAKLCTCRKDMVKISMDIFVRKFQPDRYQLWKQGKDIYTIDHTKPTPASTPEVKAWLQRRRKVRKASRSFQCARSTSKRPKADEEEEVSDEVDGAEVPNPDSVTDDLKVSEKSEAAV
Each line names hits and unclear results; the compound was inactive in the other large screens.

CC(=O)Nc1nc(C)c(C(C)=O)s1	SUMO Mot1 rescue 340.8
CC(=O)c1sc(NC(=O)C(C)C)nc1C	none (no result: SUMO Mot1 rescue)
COc1cc(C(=O)NCCOc2ccccc2)cc(OC)c1OC	none
O=C(CSc1nnc(-c2ccccc2Cl)o1)N1CCOCC1	HIF act 14.3
CCCC(O)(c1ccc(Cl)cc1)C(CN1CCOCC1)c1ccccc1 (centres undefined)	none (no result: SUMO Mot1 rescue)
CCOC(=O)c1sc(NC(=O)CSc2ncn[nH]2)c(C#N)c1C	T cell modulator 14.9
Cn1nc(-c2ccc(Cl)cc2)cc1NC(=O)CSCC(=O)O	none
N#Cc1ccccc1CSc1nnc(Cc2ccccc2)o1	SUMO Mot1 rescue 348.3
Cn1c(=O)c2c(nc(N3CCCCCC3)n2CCSc2nc3ccccc3o2)n(C)c1=O	SUMO Mot1 rescue 422.6
CCN(CC)S(=O)(=O)c1ccc(N2CCCC2)c(C(=O)OCC(=O)N2CCCC2)c1	none
CCN(C(=O)COC(=O)CCc1ccccc1)c1ccccc1	none
CC(C)n1cc(CNC(=O)C2CCC(=O)N(Cc3ccccc3F)C2)cn1 (centres undefined)	SUMO Mot1 rescue 323.7
COCCN(C(=O)c1csnn1)C(C(=O)NC1CCCCC1)c1ccc(Cl)cc1 (centres undefined)	none
CCOc1ccccc1CN1CCN(S(C)(=O)=O)CC1	HIF act 14.1
COc1ccc(C(=S)Nc2ccc(N(C)C)cc2)cc1	none
CCCCc1cc(=O)oc2cc(OCC(=O)NCc3ccccn3)ccc12	SUMO Mot1 rescue 321.6
O=C(Nc1cc2c3c(c1)CC(=O)N3CCC2)c1ccc(Cl)cc1	none
CCCCN(C)Cc1c(C)[nH]c2ccccc2c1=O	none
CCCn1nc(C(=O)NNC(=O)CCCOc2ccc(OC)cc2)c2ccccc2c1=O	none (no result: HIF act)
Cc1ccc(NC(=O)N2CCC(NC(=O)c3ccco3)CC2)cc1	none
Cc1[nH]c2ccccc2c(=O)c1CN(C)Cc1ccccc1	SUMO Mot1 rescue 331.4
COC(=O)c1ccc(CSc2nc3c(c(=O)n2-c2ccc(F)cc2)SCC3)o1	HIF act 10.5
CC1=C(C(=O)OCc2ccccc2)C(c2ccccc2)NC(=O)N1 (centres undefined)	none
O=C(NCc1ccccc1)C(=O)c1cn(CC(=O)N2CCOCC2)c2ccccc12	HIF act 196.9
Cc1cc(NC(=O)CSc2nc3c(c(=O)n2-c2ccc(Cl)cc2)SCC3)no1	HIF act 45.0
O=C(CN(Cc1ccc2c(c1)OCO2)C(=O)CNC(=O)c1ccco1)NC1CCCCC1	SUMO Mot1 rescue 334.8
OCC1=C[C@@H](O)[C@@H]2C=CO[C@@H](O[C@@H]3O[C@H](CO)[C@@H](O)[C@H](O)[C@H]3O)[C@H]12	none (no result: HIF act)
CCOC(=O)c1sc(NC(=O)CSc2nc(C)cc(C)n2)c(C#N)c1C	none
COc1ccc(N2C(=O)CSC23C(=O)N2c4c(cccc43)C(C)=CC2(C)C)cc1 (centres undefined)	none (no result: HIF act)
COc1ccccc1CNC(=O)COC(=O)c1ccc(NC(N)=O)cc1	SUMO Mot1 rescue 325.3
COc1ccc(NC(=O)Nc2ccc(Br)cn2)cc1	HIF act 40.4
CSc1nc(N(C)C)nc(N(C#N)CCOC(C)=O)n1	SUMO Mot1 rescue 655.7
CCOC(=O)c1sc(NC(=O)CSc2ccccn2)c(C#N)c1C	none
O=C(Nc1ccc2c(c1)OCO2)O[C@@H]1C[C@H]2CCCC(=O)N3CC[C@@H](C1)[C@@H]23	none
Cc1ccc(N2C(=O)/C(=C/c3cccnc3)SC2=S)cc1	none
CC(C)(C)C(=O)Nc1ccc(S(=O)(=O)c2ccc(NC(=O)C(C)(C)C)cc2)cc1	SUMO Mot1 rescue 319.7
COc1ccccc1C(=O)Nc1nnc(S(=O)(=O)N2CCCCCC2)s1	SUMO Mot1 rescue 336.7
CCN(CC)c1ccc2c(C)c(CO)c(=O)oc2c1	none
Cc1ccc(S(=O)(=O)N2CCc3cc4c(cc3C2C)OCCCO4)cc1 (centres undefined)	none
Cc1nc(SCC(=O)N2CCCCC2)c2c(C)c(C)sc2n1	SUMO Mot1 rescue 309.5
COc1ccc(OC)c(Cc2nnc(CCC(=O)NC3C4CC5CC(C4)CC3C5)o2)c1 (centres undefined)	none
Oc1c(C(c2ccccc2)N2CCCCC2)sc2ncnn12 (centres undefined)	SUMO Mot1 rescue 462.3
CCOc1ccccc1NC(=O)C1CCC(=O)N1S(=O)(=O)c1ccc(C)cc1 (centres undefined)	none
Cc1ccc(CNC(=O)[C@H](C)NC(=O)C2CCN(C(=O)[C@@H]3CCCN3C(=O)OC(C)(C)C)CC2)cc1	JMJD2C inh inconclusive
CCCCCCc1c(C)c2ccc(OCC(=O)N[C@@H](Cc3ccccc3)C(=O)O)cc2oc1=O	SUMO Mot1 rescue 522.5
CCCCOC(=O)/C(=C/c1cn(C)c2ccccc12)NC(=O)c1ccc(OC)cc1	none
COC(=O)[C@]1(C)N[C@H](CN(C)S(=O)(=O)c2ccccc2)[C@@H]2C(=O)N(Cc3ccccc3)C(=O)[C@@H]21	none (no result: HIF act)
Cc1nnc(SCC(=O)Nc2c(Cl)cccc2Cl)[nH]c1=O	none
Cc1ccc(NC(=O)N2CCC(NC(=O)c3cccc(C)c3)CC2)cc1	HIF act 150.5
CN1CCN(c2nc3c(c(=O)n(C)c(=O)n3C)n2Cc2ccc(Cl)cc2)CC1	SUMO Mot1 rescue 288.8
COc1c(Cl)cc(Cl)cc1C(=O)Nc1ccc(CN2CCOCC2)cc1	SUMO Mot1 rescue 356.2
COC(=O)c1ccc(CNS(=O)(=O)c2ccc3ccccc3c2)cc1	SUMO Mot1 rescue 330.3
O=C(COc1ccccc1)Nc1ncc2c(n1)CCCC2=O	SUMO Mot1 rescue 291.9
C=CCNc1nc(C(=O)OCC(=O)Nc2c(Cl)cccc2C(F)(F)F)cs1	none
Cc1ccccc1C(=O)N1CC(=O)Nc2ccc(F)cc2C1c1ccccc1 (centres undefined)	none
COc1ccc(C)cc1NS(=O)(=O)c1ccc2c(c1)N(C)CCO2	none
NC(=O)COC(=O)c1sc2ccccc2c1Cl	SUMO Mot1 rescue 544.8
Cc1ccc(NN2C(=O)C=C(c3ccc(Cl)cc3)C2=O)cc1	SUMO Mot1 rescue 571.6
CC1CCN(S(=O)(=O)c2ccc3c4c2CC(=O)N4CC(C)S3)CC1 (centres undefined)	HIF act 187.3
COc1ccc(NC(=S)c2ccc(N(C)C)cc2)cc1	HIF act 35.5 (no result: SUMO Mot1 rescue)
CCOc1c(Cl)cc(C(=O)Nc2cccc(C(=O)O)c2)cc1Cl	none (no result: SUMO Mot1 rescue)
COc1cc(/C=N/Nc2ccc(C(F)(F)F)cn2)ccc1O	SUMO Mot1 rescue active
CCOc1ccc(NS(=O)(=O)c2cc3c4c(c2)C(C)C(=O)N4CCC3)cc1 (centres undefined)	none
CC(C(=O)N(C)Cc1ccccc1)N1CCN(C/C=C/c2ccccc2)CC1 (centres undefined)	SUMO Mot1 rescue 282.4
Nc1nc(Nc2ccc(Cl)cc2)c(NC=O)c(=O)[nH]1	none
Cc1ccc(Cc2c(C)c(C#N)c3[nH]c4ccccc4n3c2=O)cc1	none
COCCn1c(Cc2ccccc2)nnc1SCC(=O)N1CCCC1=O	none (no result: HIF act)
COc1ccc(NC(=O)Nc2ccc(CC(=O)O)cc2)cc1	HIF act 27.1
COc1ccccc1C(=O)Nc1nnc(CCc2ccccc2)s1	SUMO Mot1 rescue 332.4
CCOC(=O)N1CCN(C(=O)CSc2ccc(C(=O)OC)cc2[N+](=O)[O-])CC1	none

Screening data as filed in PubChem.
